What is called GI50 is the concentration that inhibits growth by half. Lower therefore signals more potent growth inhibition. Usually IC50 stands for the concentration needed to halve the response being measured.

One series concerns A549. The series is described as follows: Growth inhibition of human A549 cells after 72 hrs by SRB assay. The series is classed as functional. The settings on record: A549, 72 h. The gist of the method:
(§1)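 Cells seeded in 96-well plates, in exponential growth at time of sample addition; various concentrations added in triplicate, 37 °C, 5% CO2, 72 h. Fixed with formalin 30 min at room temperature, tap-water washed, stained with 0.4% SRB 30 min, washed with 1% acetic acid, dye solubilized in 10 mM unbuffered Tris base; OD at 520 nm. GI50 from dose–response curve, three independent experiments.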
(In general: The SRB assay estimates cell density from bound dye.)

Another series relates to DU-145. The series is described as follows: Growth inhibition of human DU145 cells after 72 hrs by SRB assay. Type of series: functional. The settings on record: DU-145, 72 h. The method, boiled down:
as §1

The next series relates to HT-29. The series is described as follows: Growth inhibition of human HT29 cells after 72 hrs by SRB assay. Type of series: functional. The settings on record: HT-29, 72 h. The method, boiled down: as §1
Another series has as its system SK-MEL-2. The series is described as follows: Growth inhibition of human SK-MEL-2 cells after 72 hrs by SRB assay. Type of series: functional. The settings on record: SK-MEL-2, 72 h. The gist of the method:
as §1

A further series deals with SK-OV-3. The series is described as follows: Growth inhibition of human SKOV3 cells after 72 hrs by SRB assay. Type of series: functional. The settings on record: SK-OV-3, 72 h. The gist of the method:
as §1

Series [1] deals with Voltage-dependent T-type calcium channel subunit alpha-1G (Homo sapiens, UniProt O43497). The series is described as follows: Inhibition of T-type calcium channel Cav3.1 alpha1G expressed in HEK293 cells by whole cell patch-clamp method. Type of series: cell-based. The method, boiled down:
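HEK293 stably coexpressing Cav3.1 (alpha1G) and Kir2.1; whole-cell recording, 3–4 MΩ electrodes. Internal (mM): 130 KCl, 11 EGTA, 5 Mg-ATP, 10 HEPES, pH 7.4. External (mM): 140 NaCl, 2 CaCl2, 10 HEPES, 10 glucose, pH 7.4. Currents evoked every 15 s by 50 ms step from −100 to −30 mV. IC50 for peak-current inhibition fitted from dose–response curves, three independent experiments.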
In general terms: Patch clamp records ionic current or voltage across a cell membrane.

Another series concerns Mus musculus. As to the kind of experiment: Acute toxicity in ICR CD1 mouse assessed as mortality at 1000 mg/kg, po after 5 days. The settings on record: in vivo, 120 h. Type of series: organism-based. More on the design: dose 1000 mg/kg, route oral. The gist of the method: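 Single oral dose given as a corn oil mixture to two CD-1 (ICR) mice, with mortality monitored over 5 days.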

Some results are limits rather than exact numbers.

Chain of Voltage-dependent T-type calcium channel subunit alpha-1G (O43497 whole entry): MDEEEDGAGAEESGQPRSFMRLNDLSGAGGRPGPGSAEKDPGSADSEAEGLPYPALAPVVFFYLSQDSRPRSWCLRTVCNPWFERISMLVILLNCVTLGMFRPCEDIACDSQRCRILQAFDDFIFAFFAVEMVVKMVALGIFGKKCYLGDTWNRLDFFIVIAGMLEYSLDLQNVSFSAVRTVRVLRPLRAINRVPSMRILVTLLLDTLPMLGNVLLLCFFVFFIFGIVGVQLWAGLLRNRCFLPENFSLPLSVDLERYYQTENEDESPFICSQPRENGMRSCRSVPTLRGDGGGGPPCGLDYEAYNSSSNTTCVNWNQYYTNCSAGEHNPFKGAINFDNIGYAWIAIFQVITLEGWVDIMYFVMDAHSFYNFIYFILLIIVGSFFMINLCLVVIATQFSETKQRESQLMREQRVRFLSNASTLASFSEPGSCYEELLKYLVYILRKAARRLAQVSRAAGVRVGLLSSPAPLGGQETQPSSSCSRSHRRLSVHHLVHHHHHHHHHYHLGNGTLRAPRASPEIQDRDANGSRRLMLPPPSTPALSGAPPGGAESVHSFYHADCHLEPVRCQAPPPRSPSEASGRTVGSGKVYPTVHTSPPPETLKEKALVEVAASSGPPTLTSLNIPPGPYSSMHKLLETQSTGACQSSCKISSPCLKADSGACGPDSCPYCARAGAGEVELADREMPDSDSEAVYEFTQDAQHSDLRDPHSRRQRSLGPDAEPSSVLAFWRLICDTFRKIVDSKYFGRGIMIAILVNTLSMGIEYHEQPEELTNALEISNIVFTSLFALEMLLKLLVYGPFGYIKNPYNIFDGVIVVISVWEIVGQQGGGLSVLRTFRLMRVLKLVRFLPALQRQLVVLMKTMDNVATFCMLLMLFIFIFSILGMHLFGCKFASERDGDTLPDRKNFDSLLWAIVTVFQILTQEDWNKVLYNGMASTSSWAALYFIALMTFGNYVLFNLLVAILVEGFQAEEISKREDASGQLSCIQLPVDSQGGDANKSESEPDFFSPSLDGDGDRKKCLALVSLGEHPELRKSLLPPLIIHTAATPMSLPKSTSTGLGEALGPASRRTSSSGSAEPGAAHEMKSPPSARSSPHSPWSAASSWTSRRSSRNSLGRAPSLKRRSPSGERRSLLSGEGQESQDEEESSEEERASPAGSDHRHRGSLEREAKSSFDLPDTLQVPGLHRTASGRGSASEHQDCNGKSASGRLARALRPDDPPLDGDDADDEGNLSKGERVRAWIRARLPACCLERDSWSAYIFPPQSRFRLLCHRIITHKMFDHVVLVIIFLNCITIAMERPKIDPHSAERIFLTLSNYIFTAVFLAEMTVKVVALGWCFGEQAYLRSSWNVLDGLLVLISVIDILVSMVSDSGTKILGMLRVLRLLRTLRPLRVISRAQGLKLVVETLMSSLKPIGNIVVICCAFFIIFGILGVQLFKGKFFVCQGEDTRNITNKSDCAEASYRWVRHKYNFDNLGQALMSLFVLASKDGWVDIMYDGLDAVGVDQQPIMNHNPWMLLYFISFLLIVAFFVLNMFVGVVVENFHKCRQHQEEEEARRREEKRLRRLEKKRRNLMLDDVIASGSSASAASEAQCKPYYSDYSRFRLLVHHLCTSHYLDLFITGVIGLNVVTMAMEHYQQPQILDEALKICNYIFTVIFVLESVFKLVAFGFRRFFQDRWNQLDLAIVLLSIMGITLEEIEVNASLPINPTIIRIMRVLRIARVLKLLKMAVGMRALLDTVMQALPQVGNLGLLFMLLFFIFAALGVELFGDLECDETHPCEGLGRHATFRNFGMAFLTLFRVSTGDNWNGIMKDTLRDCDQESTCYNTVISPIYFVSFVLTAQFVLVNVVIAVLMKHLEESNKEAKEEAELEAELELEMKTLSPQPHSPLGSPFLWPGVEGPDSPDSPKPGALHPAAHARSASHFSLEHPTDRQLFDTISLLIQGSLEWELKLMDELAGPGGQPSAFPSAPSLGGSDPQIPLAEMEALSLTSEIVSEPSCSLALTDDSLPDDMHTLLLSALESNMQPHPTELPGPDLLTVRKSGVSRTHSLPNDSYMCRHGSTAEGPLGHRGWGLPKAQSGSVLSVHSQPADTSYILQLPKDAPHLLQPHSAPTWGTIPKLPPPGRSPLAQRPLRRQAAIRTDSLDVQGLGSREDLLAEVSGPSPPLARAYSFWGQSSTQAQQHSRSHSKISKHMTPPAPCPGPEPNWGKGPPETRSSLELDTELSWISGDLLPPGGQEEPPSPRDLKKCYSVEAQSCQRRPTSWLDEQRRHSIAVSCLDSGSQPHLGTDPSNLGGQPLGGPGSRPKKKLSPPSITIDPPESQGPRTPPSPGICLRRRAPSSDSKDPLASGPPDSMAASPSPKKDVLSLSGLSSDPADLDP

Turning to `CCN1C(N2CCCCC2)=Nc2ccccc2C1CC(=O)NCc1ccc(NS(=O)(=O)c2ccc(F)cc2)cc1` (stereo unspecified), the 50% growth inhibitory concentration (GI50) with A549 stood at 24500 nM; in the series with DU-145, 17200 nM; in the series on HT-29 it was 13900 nM; in the series on SK-MEL-2, 17000 nM; with SK-OV-3, 26100 nM. In series [1], the IC50 turned out to be 1040 nM.

Turning to `COC(=O)CC1c2ccccc2N=C(NCCCCCNC(=O)OC(C)(C)C)N1c1ccc(-c2ccccc2)cc1` (stereo unspecified), the concentration for 50% growth inhibition (GI50) in the series on A549 came out at 3830 nM; with DU-145, 3830 nM; in the series on HT-29 it was 2080 nM; in the series on SK-MEL-2 it was 4310 nM; with SK-OV-3 it was 4610 nM.

Take `COC(=O)CC1c2ccccc2N=C(Nc2ccc(-c3ccccc3)cc2)N1CCCCCN` (stereo unspecified): the GI50 is 2900 nM in the series on A549; 4090 nM in the series on DU-145; 1080 nM in the series on HT-29; 1800 nM in the series on SK-MEL-2; 3990 nM in the series on SK-OV-3.

`O=C(CC1c2ccccc2N=C(N2CCCCC2)N1c1ccccc1)NCc1ccc(NS(=O)(=O)c2ccc(F)cc2)cc1` (stereo unspecified): the GI50 in the series with A549 was found to be 1930 nM; with DU-145, 1710 nM; in the series with HT-29, 1710 nM; with SK-MEL-2, 1730 nM; in the series with SK-OV-3, 1950 nM.

Consider `Cc1ccc(S(=O)(=O)Nc2ccc(CNC(=O)CC3c4ccccc4N=C(N(C)C)N3c3ccccc3)cc2)cc1` (stereo unspecified), for which the GI50 in the series on A549 stood at 14300 nM; in the series on DU-145, 6520 nM; in the series on HT-29 it was 3150 nM; in the series with SK-MEL-2 it was 8530 nM; in the series with SK-OV-3, 15600 nM. Besides, in series [1], the IC50 was determined as 630 nM.

For the compound `CC(C)(C)OC(=O)NCCCCCNC1=Nc2ccccc2C(CC(=O)NCc2ccccc2)N1c1ccc(-c2ccccc2)cc1` (stereo unspecified), the GI50 in the series with A549 came to 1830 nM; in the series on DU-145, 1640 nM; with HT-29, 1670 nM; with SK-MEL-2, 1480 nM; in the series with SK-OV-3, 1610 nM.

As for `CN(C)C1=Nc2ccccc2C(CC(=O)NCc2ccc(N)cc2)N1c1ccccc1` (stereo unspecified), the GI50 is over 100000 nM in the series with A549; over 100000 nM in the series on DU-145; 28300 nM in the series with HT-29; 44000 nM in the series with SK-MEL-2; over 100000 nM in the series on SK-OV-3. Further, the IC50 in series [1] was 380 nM.

Take `CN(CCCCCN1CCCC1)C1=Nc2ccccc2C(CC(=O)NCc2ccccc2)N1c1ccc(-c2ccccc2)cc1` (stereo unspecified): the GI50 in the series on A549 is 870 nM; in the series with DU-145, 2490 nM; in the series on HT-29, 610 nM; in the series with SK-MEL-2, 690 nM; with SK-OV-3, 2760 nM.

`CN(C)C1=Nc2ccccc2C(CC(=O)NCc2ccc([N+](=O)[O-])cc2)N1c1ccccc1` (stereo unspecified): the GI50 with A549 is over 100000 nM; with DU-145, over 100000 nM; with HT-29 it was 22300 nM; in the series on SK-MEL-2, 31600 nM; in the series with SK-OV-3, over 100000 nM. Further, in series [1], the IC50 worked out at 350 nM.

With `COC(=O)CC1c2ccccc2N=C(N(C)CCCCCN(C)C)N1c1ccc(-c2ccccc2)cc1` (stereo unspecified), the concentration for 50% growth inhibition (GI50) in the series with A549 turned out to be 1770 nM; in the series with DU-145, 1780 nM; in the series with HT-29, 520 nM; in the series on SK-MEL-2 it was 1910 nM; in the series on SK-OV-3 it was 1950 nM.

With `CN(C)CCCCCN(C)C1=Nc2ccccc2C(CC(=O)NCc2ccccc2)N1c1ccc(-c2ccccc2)cc1` (stereo unspecified), the GI50 in the series on A549 was determined as 170 nM; in the series with DU-145, 190 nM; in the series with HT-29, 40 nM; with SK-MEL-2, 480 nM; in the series on SK-OV-3, 660 nM. The Activity entry with Mus musculus is listed as “Non-toxic”.

As for `COc1cccc2c1C(=O)c1c(O)c3c(c(O)c1C2=O)C[C@@](O)(C(=O)CO)C[C@@H]3O[C@H]1C[C@H](N)[C@H](O)[C@H](C)O1` (stereo in doubt) [DOXORUBICIN], the concentration for 50% growth inhibition (GI50) in the series with A549 amounted to 160 nM; in the series with DU-145 it was 60 nM; with HT-29, 210 nM; in the series with SK-MEL-2, 110 nM; in the series on SK-OV-3, 120 nM.

`CC(C)(C)OC(=O)NCCCCCN1C(Nc2ccc(-c3ccccc3)cc2)=Nc2ccccc2C1CC(=O)NCc1ccccc1` (stereo unspecified): the concentration for 50% growth inhibition (GI50) in the series on A549 came out at 1870 nM; in the series on DU-145, 1790 nM; in the series on HT-29, 1700 nM; with SK-MEL-2, 1590 nM; in the series on SK-OV-3 it was 2010 nM.

Turning to `CC(C)(C)OC(=O)NCCCCCNC1=Nc2ccccc2C(CC(=O)NCc2ccccc2)N1c1ccccc1` (stereo unspecified), the GI50 in the series with A549 was 7740 nM; in the series on DU-145, 4260 nM; in the series on HT-29 it was 3180 nM; in the series on SK-MEL-2 it was 2020 nM; in the series with SK-OV-3 it was 7180 nM. The IC50 in series [1] amounted to 570 nM.
